Measured values collected from several papers.
Each line is one published result; the experiments were not run side by side.
Target: Serine/threonine-protein kinase PAK 6 (PAK6, Homo sapiens, UniProt Q9NQU5)

The remaining binding of `CN(c1nccc(-c2cnn3ncccc23)n1)C1CC1` is reported as 100% (binding; 1 µM).
With `FC(F)(F)Oc1cccc(-c2cnc3ccc(-c4ccncc4)nn23)c1` the remaining binding was 53% (cell-free assay, competition with immobilised ligand; 5 µM).
With `Cc1cnc(Nc2ccc(C(=O)N3CCC(N4CCCC4)CC3)cc2)nc1-c1cc2ccccc2s1` the remaining binding was 63% (binding, competition with immobilised ligand; 1 µM).
`c1ccc(N2CCN(Cc3nc4ccccc4[nH]3)CC2)nc1` has a remaining binding of 100% (cell-free assay, competition with immobilised ligand; 1 µM).
The remaining binding of `F[C@@H]1CCN(c2nccc(-c3cnn4ncccc34)n2)C1` is reported as 100% (binding; 1 µM).
`CCN1CCN(Cc2ccc(C(=O)Nc3ccc(C)c(Oc4ccc5c(c4)CC(=O)N5)c3)cc2C(F)(F)F)CC1` has a remaining binding of 100% (binding, competition with immobilised ligand; 1 µM).
The remaining binding of `N#CC1(c2ccccn2)CCN(Cc2cc(C(=O)N3CCCC3)c(=O)n3ccccc23)CC1` is reported as 100% (cell-free assay, competition with immobilised ligand; 1 µM).
For `C[C@H]1CCN(c2nccc(-c3cnn4ncccc34)n2)C1`, the remaining binding was 80% (binding; 1 µM).
For `COc1cnc(Nc2cccc(S(N)(=O)=O)c2)nc1N1CCN(c2ccccc2)CC1`, the remaining binding was 100% (binding, competition with immobilised ligand; 1 µM).
With `CN(C)C(=O)Cn1cc(-c2nc(C3(c4ccc(-c5cnc(N)nc5)cc4)CC3)no2)cn1` the remaining binding was 100% (cell-free assay, competition with immobilised ligand; 1 µM).
The remaining binding of `CNC(=O)[C@@H]1CC[C@@H](n2c(-c3ccc4cnccc4c3)nc3ccc(C(=O)NCc4cccc(C(N)=O)c4)cc32)C1` is reported as 100% (binding, competition with immobilised ligand; 1 µM).
With `O=C(c1ccc(Nc2ncc(Cl)c(-c3ccc(Cl)s3)n2)cc1)N1CCC(N2CCCC2)CC1` the remaining binding was 52% (binding, competition with immobilised ligand; 1 µM).
`O=C(Nc1c[nH]nc1C(=O)NC1CCNCC1)c1cc(F)cc(F)c1` has a remaining binding of 100% (binding, competition with immobilised ligand; 1 µM).
For `c1cnn2ncc(-c3ccnc(N4CCC45COC5)n3)c2c1`, the remaining binding was 81% (binding; 1 µM).
`CO[C@@H](C)c1c(Nc2ccc([C@@H](N(C)C(=O)C3CCS(=O)(=O)CC3)C(F)(F)F)cc2)cnc2cc(Cl)nn12` gave a remaining binding of 100% (cell-free assay, competition with immobilised ligand; 1 µM).
`CN(C)c1nccc(-c2cnc3ncccn23)n1` gave a remaining binding of 98% (binding; 1 µM).
For `CS(=O)(=O)N1CCCC(NC(=O)[C@H](CCC2CCCCC2)NC(=O)c2ccc(CNC(=O)c3cnc4ccccn34)cc2)C1` (some centres unmarked), the remaining binding was 100% (cell-free assay, competition with immobilised ligand; 0.1 µM).
`O=C(c1ccc(Nc2ncc(Cl)c(-c3cc4ccccc4s3)n2)cc1)N1CCC(N2CCCC2)CC1` gave a remaining binding of 62% (binding, competition with immobilised ligand; 1 µM).
`CN(C(=O)c1ccccc1)c1cc(N(C)c2ccc3c(c2)CCc2ccc(C(=O)NCCN4CCOCC4)cc2C3=O)ccc1F` gave a remaining binding of 100% (cell-free assay, competition with immobilised ligand; 1 µM).
For `Cc1cnn2ncc(-c3ccnc(N(C)C)n3)c2c1`, the remaining binding was 93% (binding; 1 µM).
